Hits are enriched below; roughly 4.1% of the tested compounds scored in any of these assays.
KCC2 mod: modulates chloride dependent transport by human KCC2. KCC2 cells, thallium flux FluoZin-2 fluorescence. B-score of Tl+ flux slope (higher = more flux/activation; lower = inhibition) at 10 µM. 190,000 compounds, 2.2% hits. AID 1456;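 active means thallium flux slope and its plate-corrected score both differing from the plate sample mean at a set confidence after two filtering rounds, in either direction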;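 further: slope of fluorescence scaled to starting intensity during 10 to 20 s after thallium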
KCNQ1 act: potentiates or activates the human KCNQ1 potassium channel | P51787 | CHO-K1 KCNQ1, thallium flux FluxOR fluorescence; active compounds read high | B-score at 10 µM | 310,000 compounds, 0.35% hits;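 active means fluorescence ratio B-score, a plate-corrected score, at least three library SD, with initial intensity B-score within 5 SD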
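Doses: Single concentration per compound, DMSO matched to controls | Test system: KCNQ1-transfected CHO-K1 cells | Timing: 90 min dye loading and 20 min compound exposure, both at room temperature | Measured by: Kinetic FluxOR thallium fluorescence, 10-s 1-Hz baseline, 110-s post-stimulus read | Medium: Assay buffer with matched DMSO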
KCNK9 inh: human KCNK9 channel inhibition; Q9NPC2; AID 488922; 310,000 compounds, 1.2% hits; B-score at 10 µM; HEK293 KCNK9, FluxOR thallium flux fluorescence; active compounds read low;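 active means ratio B-score over 3 SD below the library mean, with starting fluorescence within 5 SD of its mean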;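 further: negative B-score means less thallium flux so channel inhibition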
Target sequence (Q9NPC2 whole entry, looked up): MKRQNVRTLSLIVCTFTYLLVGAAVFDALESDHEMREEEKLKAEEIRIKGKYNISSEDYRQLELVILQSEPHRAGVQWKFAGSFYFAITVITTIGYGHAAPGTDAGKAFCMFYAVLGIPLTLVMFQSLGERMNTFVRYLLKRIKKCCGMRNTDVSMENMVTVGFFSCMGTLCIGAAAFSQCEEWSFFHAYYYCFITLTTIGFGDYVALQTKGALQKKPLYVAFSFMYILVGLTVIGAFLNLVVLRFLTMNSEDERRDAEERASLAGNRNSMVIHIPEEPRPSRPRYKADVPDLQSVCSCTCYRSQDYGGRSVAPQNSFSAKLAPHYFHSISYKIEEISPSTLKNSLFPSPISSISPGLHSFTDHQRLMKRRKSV
KCNK3 block: human KCNK3 channel inhibition, primary screen; O14649; CHO-KCNK3 thallium flux, FluxOR fluorescence; active compounds read low; B-score at 10 µM; 340,000 compounds, 0.84% hits;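 active means B-score under library mean minus 4 SD, starting fluorescence ratio at most library mean plus 5 SD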;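 further: more negative B-score means stronger inhibition of thallium flux through KCNK3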
Target sequence (O14649 whole entry, looked up): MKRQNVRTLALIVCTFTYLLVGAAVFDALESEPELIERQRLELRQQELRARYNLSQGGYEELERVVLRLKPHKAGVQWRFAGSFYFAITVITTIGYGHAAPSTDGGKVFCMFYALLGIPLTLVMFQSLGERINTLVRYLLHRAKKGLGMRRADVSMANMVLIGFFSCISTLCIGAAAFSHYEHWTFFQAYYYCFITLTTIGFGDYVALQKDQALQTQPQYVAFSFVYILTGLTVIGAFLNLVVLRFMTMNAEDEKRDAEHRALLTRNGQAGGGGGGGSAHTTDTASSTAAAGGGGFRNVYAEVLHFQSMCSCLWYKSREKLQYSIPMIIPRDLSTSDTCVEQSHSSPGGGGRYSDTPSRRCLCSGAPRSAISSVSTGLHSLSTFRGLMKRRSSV
KCNQ1 block: inhibitors of human KCNQ1 potassium channel. CHO-K1 KCNQ1, FluxOR thallium flux fluorescence; active compounds read high. B-score at 10 µM. 310,000 compounds, 1.3% hits. AID 2642;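 active means compounds whose thallium flux B-score, printed positive for inhibition, exceeds three library SD while starting fluorescence stays within three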;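 further: channel opened by potassium depolarization with thallium stimulus after 20 min compound exposure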
hERG protect: compounds protecting human hERG from proarrhythmic drug block; CHO-hERG, FluxOR thallium flux, dofetilide IC70 present; activation (rescue from dofetilide block), less the hit threshold, % at 10 µM; 310,000 compounds, 0.51% hits; Q12809;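 active means activation above the mean of controls blocked by dofetilide plus 5 SD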;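 further: thallium influx through hERG after potassium depolarization seen as dye fluorescence rise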
KCC2 secondary: KCC2 (human) modulation, secondary assay. shares compounds with KCC2 mod. HEK293-KCC2, thallium flux, FluoZin2 fluorescence; active compounds read high. normalised thallium flux (F/F0 slope) at 10 µM. 3,700 compounds, 15% hits. AID 1713;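 active means thallium flux slope above the same plate's solvent-only control mean plus 3 SD; inconclusive means the two replicate wells disagree; inactive means no significant difference from solvent-only control wells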
KCC2 bumet counter: thallium flux despite bumetanide block in KCC2 cells, secondary assay 3; shares compounds with KCC2 mod; HEK293-KCC2 + bumetanide/ouabain, thallium flux FluoZin2; active compounds read high; normalized thallium flux at 10 µM; 3,700 compounds, 49% hits;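 active means thallium entry rate above the same plate's blocked-transporter control wells by more than 3 SD; inconclusive means the two repeat wells disagree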;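 further: raw slope of fluorescence over initial fluorescence between 10 and 20 s after thallium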
KCC2 sec2: confirmation of human KCC2 transport modulators | AID 1715 | normalized thallium flux at 10 µM | 3,700 compounds, 23% hits | HEK293-KCC2, thallium flux FluoZin2 fluorescence; actives lie on both sides; F/F0 rise rate, 10–20 s post-thallium | shares compounds with KCC2 mod;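 active means thallium flux slope more than 3 SD above or below the plate's solvent-only control mean, mostly below; inconclusive means the two repeat wells disagreed; inactive means no significant shift from solvent-only controls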
HEK293 Tl flux: parental HEK flux effect, counter-screen | HEK293 parental cells, thallium flux FluoZin2, ouabain; baseline-ratio fluorescence slope, 10–20 s after thallium | shares compounds with KCC2 mod | thallium flux rate (normalised fluorescence) at 10 µM | 3,700 compounds, 46% hits;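 active means thallium flux rate significantly above the same plate's solvent-only control wells, beyond their mean plus 3 SD; inconclusive means the two replicate wells gave conflicting results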
KCC2 ouabain: modulates human KCC2 on retest with ouabain. AID 1717. raw Tl+ flux slope (below DMSO = inhibition, above = activation) at 10 µM. 3,700 compounds, 48% hits. shares compounds with KCC2 mod. HEK293-KCC2, thallium flux FluoZin2 fluorescence; bidirectional: low = inhibitor, high = activator;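 active means thallium flux slope beyond 3 SD from same-plate DMSO control mean in most replicates, usually higher, sometimes lower; inconclusive means repeat tests gave conflicting results; inactive means no significant difference from controls in most replicates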;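 further: slope of initial-normalized fluorescence between seconds 10 and 20 after thallium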
HEK counter2: counter-screen for KCC2 modulators: effect in parental HEK293 cells. shares compounds with KCC2 mod. thallium flux FluoZin-2 fluorescence slope. thallium flux slope at 10 µM. 3,700 compounds, 33% hits. AID 1718;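 active means thallium flux slope above the same plate's solvent-control mean plus 3 SD in both duplicate wells; inconclusive means duplicate wells that disagreed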;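 further: run without ouabain in cells lacking the KCC2 cotransporter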
Large screens that a line does not name were inactive (follow-up assays come after a bar, where shown).

COc1cc(OC)cc(C(=O)NNC(=O)CN2C(=O)NC(C)(c3ccccc3)C2=O)c1 (stereo not given)	none (no result: KCC2 mod)
Cc1nn(C)c(C(=O)Nc2c(C)nn(Cc3c(F)c(F)c(F)c(F)c3F)c2C)c1Br	none (no result: KCC2 mod)
COc1ccc(Nc2nnc(SCc3cc(=O)n4ccsc4n3)s2)cc1	KCC2 mod -5.2 | KCC2 secondary inactive | KCC2 bumet counter inactive | KCC2 sec2 0.03 | HEK293 Tl flux inactive | KCC2 ouabain 0.017 | HEK counter2 inactive
Cc1ccc2c(c1)N(CC(=O)NCCCN1CC(C)CC(C)C1)C(=O)c1cccnc1O2 (stereo not given)	none (no result: KCC2 mod)
CCOC(=O)CC1C(=O)NCCN1c1nc2c(C)cccn2c(=O)c1/C=C1\SC(=S)N(CC(C)C)C1=O (stereo not given)	KCC2 mod -9 (no result: KCNQ1 act, KCNK9 inh, KCNK3 block, KCNQ1 block, hERG protect) | KCC2 secondary 0.00069 | KCC2 bumet counter -0.0059 | KCC2 sec2 0.014 | HEK293 Tl flux -0.0023 | KCC2 ouabain -0.0016 | HEK counter2 0.0041
O=C(CCCNC(=O)/C(=C/c1ccc(F)cc1)NC(=O)c1ccccc1)OCc1ccccc1	KCC2 mod -3.2 | KCC2 secondary inactive | KCC2 bumet counter inactive | KCC2 sec2 inactive | HEK293 Tl flux inactive | KCC2 ouabain 0.0178 | HEK counter2 inactive
Cc1ccc(/C=C2\SC(=S)N(C3CCS(=O)(=O)C3)C2=O)o1 (stereo not given)	none
Cc1ccccc1-c1nc(CS(=O)(=O)CC(=O)NCc2ccccc2)c(C)o1	KCC2 mod -5.05 | KCC2 secondary inactive | KCC2 bumet counter inactive | KCC2 sec2 inconclusive | HEK293 Tl flux inactive | KCC2 ouabain inconclusive | HEK counter2 inactive
COc1ccc(Cl)cc1S(=O)(=O)N1CCN(C)CC1	none
Cc1ccc(C2=NC3(CCCCC3)NC2=S)cc1	none
CC1=C(C(=O)O)CC(S(=O)(=O)O)C1(C)C (stereo not given)	none (no result: KCC2 mod, KCNQ1 act, KCNK9 inh, KCNQ1 block, hERG protect)
CC(C)c1onc(C(=O)NCCc2ccccc2)c1[N+](=O)[O-]	KCC2 mod -5.23 | KCC2 secondary inactive | KCC2 bumet counter inactive | KCC2 sec2 0.0246 | HEK293 Tl flux inactive | KCC2 ouabain inconclusive | HEK counter2 inactive
Cc1ccccc1Nc1nnc(SCC(=O)Nc2ncc(C(F)(F)F)cc2Cl)s1	none
O=C(COC(=O)CNC(=O)c1ccccc1Cl)Nc1cc(C(F)(F)F)ccc1Cl	none (no result: KCC2 mod, KCNQ1 act, KCNK9 inh, KCNQ1 block, hERG protect)
CN(Cc1cn(-c2ccccc2)nc1-c1ccc2c(c1)OCO2)Cc1nccn1C	none
CCN(Cc1ccccc1)S(=O)(=O)c1ccc(C(=O)Nc2nnc(C3CC3)o2)cc1	KCC2 mod 3.6 | KCC2 secondary inactive | KCC2 bumet counter 0.019 | KCC2 sec2 inactive | HEK293 Tl flux inconclusive | KCC2 ouabain inconclusive | HEK counter2 inactive
C=C(C)Cn1c(CCNC(=O)CC)nc2ccccc21	none
CCN1c2ccccc2-c2nc3ccccc3n2C1c1ccncc1 (stereo not given)	none
CS(=O)(=O)c1ccc(Cl)c(NC(=O)CSc2nc3ccccc3c(=O)n2Cc2ccco2)c1	none (no result: KCC2 mod)
CNC(=O)c1nn(C)c(=O)[nH]c1=O	none (no result: KCC2 mod, KCNQ1 act, KCNK9 inh, KCNQ1 block, hERG protect)
Cc1cc(CN(C)C(=O)CC2C(=O)NCCN2Cc2c(F)cccc2Cl)on1 (stereo not given)	KCC2 mod 7.9 | KCC2 secondary inactive | KCC2 bumet counter inactive | KCC2 sec2 inactive | HEK293 Tl flux inactive | KCC2 ouabain inactive | HEK counter2 inactive
CCN(CC)c1ccc(/C=C(/C#N)C(=O)NC(C)C)o1	none
COc1ccccc1OCCn1cc(C#N)c2ccccc21	none
CCOC(=O)c1c(-c2ccccc2)csc1NC(=O)/C(C#N)=C/c1ccc(O)c(OC)c1	KCC2 mod 5.25 | KCC2 secondary inactive | KCC2 bumet counter 0.0113 | KCC2 sec2 inactive | HEK293 Tl flux 0.00948 | KCC2 ouabain inactive | HEK counter2 inactive
COc1cccc(CN(C)C(=O)CSCC(=O)Nc2cccc(C)c2)c1OC	none (no result: KCC2 mod, KCNQ1 act, KCNK9 inh, KCNQ1 block, hERG protect)
CN(CC(=O)Nc1ncn[nH]1)S(=O)(=O)c1ccc(Br)cc1	none (no result: KCC2 mod)
Cc1ccccc1-n1nnnc1SC(C)C(=O)NC1CCCc2ccccc21 (stereo not given)	KCC2 mod -3.5 | KCC2 secondary inactive | KCC2 bumet counter inactive | KCC2 sec2 inactive | HEK293 Tl flux inactive | KCC2 ouabain 0.017 | HEK counter2 inactive
O=C(N/N=C/c1ccc(OCc2ccccc2)cc1)c1cc[n+](Cc2ccccc2)cc1	KCC2 mod -3.45 | KCC2 secondary inactive | KCC2 bumet counter inconclusive | KCC2 sec2 0.0241 | HEK293 Tl flux inactive | KCC2 ouabain inconclusive | HEK counter2 inactive
C[C@@H]1CC[C@H]2C(=O)N3[C@@H](CC[C@@H](C)[C@@H]3c3ccc(Br)cc3)C(=O)N2[C@H]1c1ccc(Br)cc1	KCC2 mod 5.3 | KCC2 secondary inactive | KCC2 bumet counter inactive | KCC2 sec2 inactive | HEK293 Tl flux inactive | KCC2 ouabain inactive | HEK counter2 inactive
Cc1ccc(C(=O)NC(=S)NCC2CCCO2)cc1Br (stereo not given)	KCC2 mod 12 | KCC2 secondary inactive | KCC2 bumet counter 0.0225 | KCC2 sec2 inactive | HEK293 Tl flux 0.0279 | KCC2 ouabain 0.0275 | HEK counter2 inactive
COc1ccc(CNC(=O)CN(C(=O)c2csnn2)c2cccc(C(C)=O)c2)cc1	none (no result: KCC2 mod)
O=C1c2ccccc2C(Nc2ccc(S(=O)(=O)N3CCCCCC3)cc2)N1Cc1ccco1 (stereo not given)	KCC2 mod -5.47, KCNK3 block -8.71 | KCC2 secondary inactive | KCC2 bumet counter inactive | KCC2 sec2 inactive | HEK293 Tl flux inactive | KCC2 ouabain 0.0162 | HEK counter2 inactive
Cc1ccc(N2CC(C(=O)N3CCc4ccccc4C3)CC2=O)cc1 (stereo not given)	none (no result: KCC2 mod) | KCC2 secondary inactive | KCC2 bumet counter inactive | KCC2 sec2 inactive | HEK293 Tl flux inactive | KCC2 ouabain inactive | HEK counter2 inactive
CCCc1cc(=O)[nH]c2nnc(SCC(=O)Nc3cccc(NC(C)=O)c3)n12	none (no result: KCC2 mod)

Screening data deposited in PubChem by several laboratories.
